In the library only some 12% were active in any assay of this set; here they are far more common.
Lmaj promast: reduces viability of Leishmania major promastigotes. actives 9% (n = 200,000). resazurin fluorescence viability. inhibition, % at 10 µM; in the data active = inhibition above about 50%;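 also: promastigotes grown with compound for 44 hours at 28 °C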
ABCB1 block: inhibitors of human ABCB1 transporter, ABCG2 counter-screen; CCRF-Adr cells, JC-1 efflux, flow cytometry; P08183; inhibition, % at 6.6 µM; actives 0.067% (n = 190,000); AID 1326; in the data active = inhibition above about 40%;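 also: higher value means more JC-1 retained so stronger ABCB1 efflux block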
WT yeast gro inh: growth inhibition of WT yeast, mitochondrial fusion screen; mitochondrial fusion phenotypic screen, WT strain; inhibition, % at 10 µM; actives 2.1% (n = 190,000); in the data active = inhibition above about 58%; tested in S. cerevisiae
ABCG2 inh: inhibitors of human ABCG2 transporter, ABCB1 counter-screen. inhibition, % at 6.6 µM. IgMXP3 cells, JC-1 efflux, flow cytometry. actives 0.1% (n = 190,000). AID 1325;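 active = inhibition above 80%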
Target sequence (Q9UNQ0 whole entry, looked up): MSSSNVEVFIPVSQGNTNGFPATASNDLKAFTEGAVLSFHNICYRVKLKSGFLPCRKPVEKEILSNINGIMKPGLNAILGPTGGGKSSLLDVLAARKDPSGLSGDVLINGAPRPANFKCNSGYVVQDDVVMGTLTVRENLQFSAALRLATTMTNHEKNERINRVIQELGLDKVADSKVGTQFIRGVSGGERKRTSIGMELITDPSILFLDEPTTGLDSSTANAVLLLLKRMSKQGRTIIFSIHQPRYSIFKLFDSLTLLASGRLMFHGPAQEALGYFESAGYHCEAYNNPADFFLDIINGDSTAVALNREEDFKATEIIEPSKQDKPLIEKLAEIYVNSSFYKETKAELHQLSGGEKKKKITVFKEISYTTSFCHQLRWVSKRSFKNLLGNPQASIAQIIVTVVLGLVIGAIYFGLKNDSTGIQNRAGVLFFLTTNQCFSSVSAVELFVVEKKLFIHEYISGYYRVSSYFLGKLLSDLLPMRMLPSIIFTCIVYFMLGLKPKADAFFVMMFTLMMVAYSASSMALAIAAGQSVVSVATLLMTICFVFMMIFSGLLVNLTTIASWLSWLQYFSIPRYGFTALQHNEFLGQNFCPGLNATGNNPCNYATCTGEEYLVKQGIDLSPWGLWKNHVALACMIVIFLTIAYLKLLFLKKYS
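Test system: IgMXP3 cells (ABCG2) mixed with DDAO far-red-labelled CCRF-Adr cells (ABCB1). Reagent: JC-1 transporter substrate. Compound dosing: single test compound dose, 6.6 µM final. Times: 10 min compound exposure, 25 °C. Detection: flow cytometry of retained JC-1 fluorescence. Read-out basis: efflux inhibition in percent versus controls. Controls: nicardipine and DMSO wells.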
RAM network inh: yeast RAM network inhibition | S. cerevisiae dse1pr::URA3 reporter, 5-FOA growth OD615, 2 d; analog-sensitive cbk1-as2 kinase mutant strain | inhibition, % at 50 µM | actives 1.8% (n = 190,000);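 active = inhibition above a set limit, 3 SD over mean compound inhibition, cut at about 8.4% in these data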;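 also: inhibition rescues growth on 5-FOA so higher OD means more RAM inhibition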
Each line names hits and unclear results; the compound was inactive in the other large screens.

CCOc1ccc(NC(=O)CN(C)CC(=O)Nc2cc(Cl)ccc2C#N)cc1OCC	Lmaj promast 86
Cc1ccc(NC(=O)C(OC(=O)c2ccccc2Cl)c2ccccc2)cc1Cl (stereo not given)	RAM network inh 8.9
O=C(CSCC(=O)N1CCN(c2ccccc2)CC1)Nc1nc(-c2ccc(Cl)s2)cs1	none
CN1CCC(OC(=O)COc2ccc(Br)cc2)CC1	none
CCn1c(=O)n(CC)c2cc(S(=O)(=O)NCCOc3ccccc3)c(C)cc21	Lmaj promast 99.5
CCOCCN1CCN(c2c(C)c(C)nc3cc(-c4cc(OC)cc(OC)c4)nn23)CC1	Lmaj promast 82.8
O=C(Nc1ccc2nc(-c3cccs3)c(-c3cccs3)nc2c1)NC1CC1	Lmaj promast 64
Cc1ccc(C(=O)Nc2cccc(N(C)S(C)(=O)=O)c2)cc1S(=O)(=O)Nc1ccccc1	Lmaj promast 75
COc1ccc(/C=C/C(=O)CC(O)(c2ccccc2)C(F)(F)F)cc1 (stereo not given)	Lmaj promast 98
Cc1ccc(C2(C)CC(C)(C)N(C(=O)CSc3nnc(C)s3)c3ccccc32)cc1 (stereo not given)	WT yeast gro inh 59.2
CCOC(=O)c1nnc(-c2ccccc2)nc1Sc1ccccc1Cl	RAM network inh 11
Cc1ccc(Sc2ncnc(N)c2[N+](=O)[O-])cc1	none
COc1cc(-n2c(=O)c3ccccc3n(CC(=O)c3ccccc3)c2=O)cc(OC)c1OC	none
COc1cccc(OCC(=O)NNC(=S)Nc2ccc(Cl)cc2Cl)c1	none
C=CCNC(=O)/C(=C\c1ccc(Br)cc1)NC(=O)c1ccccc1OC	none
COc1ccc(OC)c(S(=O)(=O)NCc2csc(-c3ccccc3)n2)c1	Lmaj promast 78.1
CCOc1ccc(-n2cc(C(=O)c3cc(Cl)ccc3O)cc(C#N)c2=O)cc1	WT yeast gro inh 59
CCOc1ccc(C(=O)Nc2nc3ccccc3[nH]2)cc1OCC	Lmaj promast 52
S=C(c1ccc(-c2ccccc2Cl)o1)N1CCCCC1	none
O=C1C=CC(=O)N1CCCCCCN1C(=O)C=CC1=O	WT yeast gro inh 92
Cc1cn(C(=O)c2ccccc2)c(=S)n1-c1ccc(Cl)cc1	Lmaj promast 85
CC(=O)NCCn1c(SCC(=O)NCCC2=CCCCC2)nc2ccccc2c1=O	none
Cc1nonc1C(=O)N/N=C/c1ccncc1	none
COC(=O)C(Cc1ccccc1)NC(=O)C12CC3CC(CC(C3)C1)C2 (stereo not given)	none
CCCC(c1nnnn1C1CCCCC1)N1CCN(C2CCCC2)CC1 (stereo not given)	none
COc1ccc(Br)cc1CNC(=O)Nc1cccs1	Lmaj promast 53.6
O=C(Nc1ccc(N2CCOCC2)c(Cl)c1)c1ccccc1F	none
CCOc1cc(NC(=O)c2ccco2)c(OCC)cc1NC(=O)COc1ccccc1C	none (no result: ABCB1 block, WT yeast gro inh, ABCG2 inh, RAM network inh)
COc1ccc(C(=O)/C=C/c2ccccc2OC)c(OC(=O)c2ccc([N+](=O)[O-])cc2)c1	Lmaj promast 56 (no result: ABCB1 block, WT yeast gro inh, ABCG2 inh, RAM network inh)
N#Cc1nc(COc2ccccc2)oc1N1CCOCC1	none
COC(=O)c1ccc(CSc2nc3c(c(=O)n2-c2ccc(Br)cc2)SCC3)o1	Lmaj promast 98
Cc1cc(Cl)n2c(nc3cc(F)c(F)cc32)c1C#N	Lmaj promast 90.7, WT yeast gro inh 80.7
C/C(=N\O)C(=O)OC1CC(C)CCC1C(C)C (stereo not given)	none
O=C(Nc1cccc(NC(=O)c2ccco2)c1)c1ccc2c(c1)OCO2	Lmaj promast 81
Cc1ccc(Cn2cc(S(=O)(=O)c3ccc(Cl)cc3)c(=O)c3cc(F)ccc32)cc1	none
Cc1cccn2c(=O)c(/C=C(\C#N)C(=O)NC3CCS(=O)(=O)C3)c(N3CCC(C)CC3)nc12 (stereo not given)	none
COc1ccccc1NC(=O)Cc1csc(NC(=O)c2ccccc2)n1	RAM network inh 9.2
O=C(c1ccc2c(c1)C(=O)N(CCCO)C2=O)c1ccc2c(c1)C(=O)N(CCCO)C2=O	none
O=C(c1ccccc1)c1c[nH]c(C(=O)C(Cl)(Cl)Cl)c1	Lmaj promast 87
O=C(N/C(=C\c1ccc(Br)cc1)C(=O)N1CCCC1)c1ccccc1F	none
CC(C)c1ccc(O)c(NC(=S)NC(=O)CCc2ccccc2)c1	none
